The source made the active and inactive calls. The calls are words filed in the database; no cut-off is given here.

Consider 17 molecules from ChEMBL document CHEMBL3603830, “Synthesis and structure-activity relationship of uracil nucleotide derivatives towards the identification of human P2Y6 receptor antagonists” (Bioorg Med Chem, 2015).

For series [1], the target named is T1, P2Y purinoceptor 6 (Homo sapiens, UniProt Q15077). Description: Agonist activity at human recombinant P2Y6 receptor expressed in human 1321N1 cells assessed as increase in intracellular calcium level by fluo-4 dye-based spectrofluorometric analysis. It counts as functional, cell-based. The method in brief:
(§1)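 1321N1 cells stably expressing recombinant hP2Y6-R were trypsin/EDTA-detached, loaded with 1 µM Fluo-4/AM in HBSS (Ca2+/Mg2+) for 25 min at 37 °C, then held 25 min at 37 °C for de-esterification. Stirred cuvette suspension read at ex 488/em 520 nm after compound addition, with UDP as control. Fmax/Fmin set with 0.1% Triton X-100 then 50 mM EDTA; [Ca2+] = Kd(F−Fmin)/(Fmax−F).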

For series [2], the target named is T1, P2Y purinoceptor 6. Description: Antagonist activity at human recombinant P2Y6 receptor expressed in human 1321N1 cells assessed as inhibition of UDP-induced increase in intracellular calcium level at 100 uM incubated for 2 mins prior to UDP induction by fluo-4 dye-based spectrofluorometric analysis. It counts as functional, cell-based. The method in brief:
(§2)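 hP2Y6-R-expressing 1321N1 cells, Fluo-4/AM-loaded (1 µM, 25 min, 37 °C, then 25 min de-esterification) in HBSS with Ca2+/Mg2+, stirred in a cuvette with fluorescence at 488/520 nm. Analogue given 2 min before 1 µM UDP stimulation. Calcium calculated from Triton X-100/EDTA calibration. Two experiments in duplicate, mean ± SEM; one-way ANOVA against vehicle control.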

The target in series [3] is T1, P2Y purinoceptor 6. Briefly: Antagonist activity at human recombinant P2Y6 receptor expressed in human 1321N1 cells assessed as inhibition of UDP-induced increase in intracellular calcium level at 30 uM incubated for 2 mins prior to UDP induction by fluo-4 dye-based spectrofluorometric analysis. Format: functional, cell-based. In a few lines: as §2
For series [4], the target named is T1, P2Y purinoceptor 6. Briefly: Agonist activity at human recombinant P2Y6 receptor expressed in human 1321N1 cells assessed as increase in intracellular calcium level at >100 uM by fluo-4 dye-based spectrofluorometric analysis. Format: functional, cell-based. In a few lines:
as §1

Series [5] addresses T1, P2Y purinoceptor 6. Briefly: Agonist activity at human recombinant P2Y6 receptor expressed in human 1321N1 cells assessed as increase in intracellular calcium level at 10 uM by fluo-4 dye-based spectrofluorometric analysis relative to UDP-treated control. Format: functional, cell-based. In a few lines: as §1
The target in series [6] is T1, P2Y purinoceptor 6. Description: Agonist activity at human recombinant P2Y6 receptor expressed in human 1321N1 cells assessed as increase in intracellular calcium level at 100 uM by fluo-4 dye-based spectrofluorometric analysis relative to UDP-treated control. Format: functional, cell-based. The method in brief:
as §1

For series [7], the target named is T1, P2Y purinoceptor 6. Description: Agonist activity at human recombinant P2Y6 receptor expressed in human 1321N1 cells assessed as induction of calcium release at 100 uM by fluo-4 dye-based spectrofluorometric analysis. Format: functional, cell-based. In a few lines: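 1321N1 astrocytoma cells stably expressing recombinant hP2Y6-R, trypsin/EDTA-detached, loaded with 1 µM Fluo-4/AM in HBSS (Ca2+/Mg2+) for 25 min at 37 °C, then de-esterified 25 min. Stirred suspension in a quartz cuvette, excitation 488 nm and emission 520 nm. Compound added, with UDP as control. Fmax from 0.1% Triton X-100 and Fmin from 50 mM EDTA; [Ca2+]i = Kd(F−Fmin)/(Fmax−F). Two experiments in duplicate.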

Series [8] concerns the target T2, NPP3 (ectonucleotide pyrophosphatase/phosphodiesterase family member 3) (Homo sapiens, UniProt O14638).
T2 sequence (O14638 whole entry): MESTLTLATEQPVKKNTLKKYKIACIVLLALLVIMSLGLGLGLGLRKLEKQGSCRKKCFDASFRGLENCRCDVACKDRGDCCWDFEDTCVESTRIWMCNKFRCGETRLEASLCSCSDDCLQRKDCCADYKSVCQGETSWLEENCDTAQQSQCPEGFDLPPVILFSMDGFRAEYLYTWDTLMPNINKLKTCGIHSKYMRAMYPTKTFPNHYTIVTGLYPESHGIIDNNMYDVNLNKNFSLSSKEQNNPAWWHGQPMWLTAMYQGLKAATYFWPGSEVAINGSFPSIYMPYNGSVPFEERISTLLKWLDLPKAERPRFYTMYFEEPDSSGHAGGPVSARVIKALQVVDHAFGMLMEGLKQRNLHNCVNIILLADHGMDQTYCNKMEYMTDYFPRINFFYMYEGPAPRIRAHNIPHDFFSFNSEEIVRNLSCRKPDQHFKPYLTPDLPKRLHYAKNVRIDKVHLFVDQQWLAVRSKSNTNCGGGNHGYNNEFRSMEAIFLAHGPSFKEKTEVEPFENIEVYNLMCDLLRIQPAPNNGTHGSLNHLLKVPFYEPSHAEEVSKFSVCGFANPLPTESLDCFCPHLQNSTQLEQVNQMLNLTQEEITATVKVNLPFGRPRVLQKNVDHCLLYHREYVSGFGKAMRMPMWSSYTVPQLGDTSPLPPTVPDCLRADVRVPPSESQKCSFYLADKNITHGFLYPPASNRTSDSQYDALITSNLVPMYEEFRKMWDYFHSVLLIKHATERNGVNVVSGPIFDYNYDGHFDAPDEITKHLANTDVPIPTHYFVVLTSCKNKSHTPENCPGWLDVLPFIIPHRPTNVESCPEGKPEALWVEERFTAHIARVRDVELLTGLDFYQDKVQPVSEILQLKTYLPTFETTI
Briefly: Drug metabolism assessed as human NPP3-mediated compound hydrolysis at 100 uM after 3 hrs by HPLC analysis relative to UDP-treated control. It counts as ADME. The note with it: human NPP3 enzyme, read-out: Drug metabolism. The method in brief: (§3)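 Compound at 100 µM incubated at 37 °C with hNPP1 for 2 h or hNPP3 for 3 h, in buffer of 1 mM CaCl2, 200 mM NaCl, 10 mM KCl and 100 mM Tris, pH 8.5. Quenched with perchloric acid, neutralized to pH 7 with KOH, then C18 HPLC with isocratic TEAA (pH 7)/CH3CN. Degradation taken from the nucleoside monophosphate peak area minus control, relative to 100% UDP hydrolysis.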

Series [9] concerns the target T3, Ectonucleotide pyrophosphatase/phosphodiesterase family member 1 (Homo sapiens) (UniProt P22413).
T3 sequence (whole entry): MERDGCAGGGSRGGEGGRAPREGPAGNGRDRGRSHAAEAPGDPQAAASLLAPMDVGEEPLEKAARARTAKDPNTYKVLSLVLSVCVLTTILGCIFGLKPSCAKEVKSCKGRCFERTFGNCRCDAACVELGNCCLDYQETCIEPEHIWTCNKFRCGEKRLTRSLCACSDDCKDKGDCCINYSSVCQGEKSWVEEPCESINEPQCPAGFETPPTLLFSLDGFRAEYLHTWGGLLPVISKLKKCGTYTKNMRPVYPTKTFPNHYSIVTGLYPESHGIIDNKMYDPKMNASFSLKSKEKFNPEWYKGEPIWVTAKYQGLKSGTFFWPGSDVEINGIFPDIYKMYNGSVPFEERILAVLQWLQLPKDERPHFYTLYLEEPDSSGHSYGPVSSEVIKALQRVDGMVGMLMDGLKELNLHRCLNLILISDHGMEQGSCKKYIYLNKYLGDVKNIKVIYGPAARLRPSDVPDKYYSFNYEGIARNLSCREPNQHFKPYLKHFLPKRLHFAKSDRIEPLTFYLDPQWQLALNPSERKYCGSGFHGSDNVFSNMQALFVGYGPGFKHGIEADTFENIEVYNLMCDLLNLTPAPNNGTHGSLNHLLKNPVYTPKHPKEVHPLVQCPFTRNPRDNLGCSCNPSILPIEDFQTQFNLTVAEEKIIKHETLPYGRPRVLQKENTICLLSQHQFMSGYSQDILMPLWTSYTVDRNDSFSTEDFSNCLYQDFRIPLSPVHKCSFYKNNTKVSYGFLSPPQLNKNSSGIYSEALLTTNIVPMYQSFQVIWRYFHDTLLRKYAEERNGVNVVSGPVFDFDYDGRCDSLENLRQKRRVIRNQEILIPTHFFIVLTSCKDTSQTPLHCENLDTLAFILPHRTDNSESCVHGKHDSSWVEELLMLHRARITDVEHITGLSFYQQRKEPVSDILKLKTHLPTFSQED
Description: Inhibition of human NPP1-mediated UDP hydrolysis at 100 uM after 2 hrs relative to UDP-treated control. The method in brief:
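21.44 µg hNPP1 extract pre-incubated 3 min at 37 °C in 1 mM CaCl2, 140 mM NaCl, 5 mM KCl and 50 mM Tris, pH 8.5. Reaction started with compound and UDP, each 100 µM final. Stopped after 2 h with ice-cold perchloric acid, neutralized with KOH, then HPLC. Compared with UDP-only reference samples. Mean ± S.D. of three experiments.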

Series [10] addresses T4, NPP1 (ectonucleotide pyrophosphatase/phosphodiesterase family member 1) (Homo sapiens, UniProt P22413).
T4 sequence (P22413 whole entry): T3 sequence (whole entry)
Briefly: Drug metabolism assessed as human NPP1-mediated compound hydrolysis at 100 uM after 2 hrs by HPLC analysis relative to UDP-treated control. Format: ADME. The note with it: human NPP1 enzyme, read-out: Drug metabolism. In a few lines:
as §3

For series [11], the target named is T5, Ectonucleotide pyrophosphatase/phosphodiesterase family member 3 (Homo sapiens) (UniProt O14638).
T5 sequence (whole entry): T2 sequence (O14638 whole entry)
Description: Inhibition of human NPP3-mediated UDP hydrolysis at 100 uM after 3 hrs relative to UDP-treated control.

T1 sequence (Q15077 whole entry): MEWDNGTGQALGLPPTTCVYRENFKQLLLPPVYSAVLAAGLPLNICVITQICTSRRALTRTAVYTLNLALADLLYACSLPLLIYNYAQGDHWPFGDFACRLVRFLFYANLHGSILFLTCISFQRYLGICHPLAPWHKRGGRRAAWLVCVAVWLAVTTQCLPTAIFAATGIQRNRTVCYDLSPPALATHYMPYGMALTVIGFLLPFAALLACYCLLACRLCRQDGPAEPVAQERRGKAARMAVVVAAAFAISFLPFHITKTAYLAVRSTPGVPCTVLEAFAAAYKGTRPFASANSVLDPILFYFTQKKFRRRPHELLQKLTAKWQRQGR

As for `Cn1c(=O)ccn([C@@H]2O[C@H](COP(=O)(O)CP(=O)(O)O)[C@@H](O)[C@H]2O)c1=O`, the result at P2Y purinoceptor 6 [1] was inactive. The inhibition result at P2Y purinoceptor 6 [2] was “inactive”.
Consider `O=c1[nH]c(=O)n([C@@H]2O[C@H](COP(=O)(O)C(F)(F)P(=O)(O)O)[C@@H](O)[C@H]2O)cc1F`, for which the inhibition result on P2Y purinoceptor 6 [3] was “inactive”. Further, the outcome on P2Y purinoceptor 6 [1] was Active. In addition, on P2Y purinoceptor 6 [2], the inhibition entry is “Active”.
With `COc1cn([C@@H]2O[C@H](COP(=O)(O)C(F)(F)P(=O)(O)O)[C@@H](O)[C@H]2O)c(=O)[nH]c1=O`, the result at P2Y purinoceptor 6 [4] and at P2Y purinoceptor 6 [1] was Active. Moreover, at P2Y purinoceptor 6 [3], the inhibition entry is “inactive”. Further, the inhibition at P2Y purinoceptor 6 [2] was 40%.
With `O=c1[nH]c(=O)n([C@H]2C[C@H](O)[C@@H](COP(=O)(O)C(Cl)(Cl)P(=O)(O)O)O2)cc1F`, at P2Y purinoceptor 6 [4], the result was inactive. Besides, the inhibition entry at P2Y purinoceptor 6 [3] was “inactive”.
As to `COc1cn([C@@H]2O[C@H](COP(=O)(O)C(Cl)(Cl)P(=O)(O)O)[C@@H](O)[C@H]2O)c(=O)[nH]c1=O`, at P2Y purinoceptor 6 [3], the inhibition result is “inactive”. Further, the result at P2Y purinoceptor 6 [1] was Active. Moreover, the inhibition entry on P2Y purinoceptor 6 [2] was “Active”.
Turning to `O=c1[nH]c(=O)n([C@@H]2O[C@H](COP(=O)(O)C(Cl)(Cl)P(=O)(O)O)[C@@H](O)[C@H]2O)cc1F`, at P2Y purinoceptor 6 [3], the inhibition entry was “inactive”. Also, the outcome on P2Y purinoceptor 6 [1] was Active.
`CC(C)c1cn([C@@H]2O[C@H](COP(=O)(O)CP(=O)(O)O)[C@@H](O)[C@H]2O)c(=O)[nH]c1=O`: the outcome at P2Y purinoceptor 6 [1] was inactive. In addition, the inhibition on P2Y purinoceptor 6 [2] amounted to 24%.
Consider `COc1cn([C@@H]2O[C@H](COP(=O)(O)CP(=O)(O)O)[C@@H](O)[C@H]2O)c(=O)[nH]c1=O`, for which the Activity on P2Y purinoceptor 6 [5] was 27%.
In the case of `Cc1cn([C@@H]2O[C@H](COP(=O)(O)CP(=O)(O)O)[C@@H](O)[C@H]2O)c(=O)[nH]c1=O`, the Activity at P2Y purinoceptor 6 [6] is 60%.
With `O=c1ccn([C@@H]2O[C@H](COP(=O)(O)CS(=O)(=O)O)[C@@H](O)[C@H]2O)c(=O)[nH]1`, the result on P2Y purinoceptor 6 [7] was inactive. The metabolised at 3 h, 100 µM in series [8] was found to be 13.5%. Also, the inhibition in series [9] came out at 26.7%; in [11] it was 12.2%. Besides, the inhibition entry at P2Y purinoceptor 6 [2] was “inactive”. Further, the metabolised at 2 h, 100 µM in [10] stood at 9.5%.
`O=c1[nH]c(=O)n([C@@H]2O[C@H](COP(=O)(O)CP(=O)(O)O)[C@@H](O)[C@H]2O)cc1F`: the outcome on P2Y purinoceptor 6 [1] was Active.
In the case of `O=c1[nH]c(=O)n([C@@H]2O[C@H](COP(=O)(O)OS(=O)(=O)O)[C@@H](O)[C@H]2O)cc1F`, the metabolised at 3 h, 100 µM in series [8] is 44.4%. In series [10], the metabolised at 2 h, 100 µM was 18.9%.
Regarding `O=c1[nH]c(=O)n([C@H]2C[C@H](O)[C@@H](COP(=O)(O)CP(=O)(O)O)O2)cc1F`, the outcome on P2Y purinoceptor 6 [4] was Active. On P2Y purinoceptor 6 [3], the inhibition result is “inactive”.
On to `O=c1[nH]c(=O)n([C@@H]2O[C@H](COP(=O)(O)CP(=O)(O)O)[C@@H](O)[C@H]2O)cc1-c1ccccc1`, for which the outcome at P2Y purinoceptor 6 [1] was inactive. Also, the inhibition result at P2Y purinoceptor 6 [2] was “inactive”.
Turning to `COc1cn([C@@H]2O[C@H](COP(=O)(O)CS(=O)(=O)O)[C@@H](O)[C@H]2O)c(=O)[nH]c1=O`, at P2Y purinoceptor 6 [7], the result was inactive. Also, the metabolised at 3 h, 100 µM in series [8] was found to be 11%. Besides, the inhibition in [9] came out at 48.4%; in series [11], 10.5%. Further, the inhibition result at P2Y purinoceptor 6 [2] was “inactive”. For the same molecule, the metabolised at 2 h, 100 µM in series [10] came out at 21.6%.
Regarding `O=c1[nH]c(=O)n([C@H]2C[C@H](OP(=O)(O)O)[C@@H](COP(=O)(O)O)O2)cc1F`, the outcome on P2Y purinoceptor 6 [4] was Active. Moreover, the inhibition entry at P2Y purinoceptor 6 [3] is “inactive”.
Turning to `O=c1[nH]c(=O)n([C@H]2C[C@H](O)[C@@H](COP(=O)(O)C(F)(F)P(=O)(O)O)O2)cc1F`, at P2Y purinoceptor 6 [4], the outcome was inactive. Moreover, the inhibition entry at P2Y purinoceptor 6 [3] is “inactive”.
